Laboratory results as given in ChEMBL document CHEMBL1135850, “P1 Phenethyl peptide boronic acid inhibitors of HCV NS3 protease” (Bioorg Med Chem Lett, 2002).
Peptide text beside a SMILES is read from it. * marks the point of attachment. X3 = CC1(C)[C@@H]2C[C@H]3OB([C@H](CCc4cccc(C(F)(F)F)c4)N*)O[C@@]3(C)[C@H]1C2; X4 = CC1(C)[C@@H]2C[C@H]3OB([C@H](CCc4cccc(F)c4)N*)O[C@@]3(C)[C@H]1C2; X1 = CC1(C)[C@@H]2C[C@H]3OB([C@H](CCc4ccccc4F)N*)O[C@@]3(C)[C@H]1C2; X6 = CC1(C)[C@@H]2C[C@H]3OB([C@H](CCCc4ccccc4)N*)O[C@@]3(C)[C@H]1C2; X15 = CC1(C)[C@@H]2C[C@H]3OB([C@H](Cc4ccccc4)N*)O[C@@]3(C)[C@H]1C2; X12 = CC(C)CC[C@H](N*)B1O[C@@H]2C[C@@H]3C[C@@H](C3(C)C)[C@]2(C)O1; X9 = CC1(C)[C@@H]2C[C@H]3OB([C@@H](N*)c4ccccc4)O[C@@]3(C)[C@H]1C2; X11 = CCCCCC[C@H](N*)B1O[C@@H]2C[C@@H]3C[C@@H](C3(C)C)[C@]2(C)O1; X13 = CCCCC[C@H](N*)B1O[C@@H]2C[C@@H]3C[C@@H](C3(C)C)[C@]2(C)O1; X14 = CCCC[C@H](N*)B1O[C@@H]2C[C@@H]3C[C@@H](C3(C)C)[C@]2(C)O1

How the values were obtained:
NS3 = NS3 (Hepatitis C virus, UniProt A3EZJ3); experiment: Binding affinity against Hepatitis C virus NS3 protease; set-up: species or system Hepacivirus hominis
Method in brief: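 Continuous fluorescence assay with 4 nM NS3 protease plus NS4A cofactor peptide, in 50 mM Tris pH 7.0, 5 mM DTT, 50% glycerol, 2% CHAPS. Serially diluted inhibitors, given as boronic acid pinanediol esters, were preincubated with enzyme for 15 min. The reaction was started with the FRET ester substrate Ac-DED(EDANS)EEAbuψ[COO]ASK(DABCYL)-NH2 at ambient temperature and read at excitation 360 nm, emission 530 nm.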

Neutrophil elastase = molecular target: T1, Neutrophil elastase (Homo sapiens, UniProt P08246); experiment: Inhibitory concentration against Human leukocyte Elastase
T1 sequence (P08246 whole entry): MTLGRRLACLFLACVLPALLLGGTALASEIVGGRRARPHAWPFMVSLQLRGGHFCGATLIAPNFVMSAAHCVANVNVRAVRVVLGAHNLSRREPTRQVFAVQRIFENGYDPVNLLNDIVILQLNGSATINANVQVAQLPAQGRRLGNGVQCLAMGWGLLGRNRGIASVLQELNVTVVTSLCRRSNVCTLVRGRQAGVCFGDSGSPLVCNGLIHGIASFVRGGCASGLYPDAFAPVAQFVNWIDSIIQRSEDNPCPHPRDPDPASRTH
Method in brief: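 Human neutrophil elastase (stock 1 mg/mL in PBS with 10% glycerol) with MeO-Suc-Ala-Ala-Pro-Val-p-nitroanilide substrate in PBS at room temperature, DMSO ≤2%. Inhibitors were tested as pinanediol esters. Substrate hydrolysis was followed at 405 nm to derive kinetic parameters.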

| SMILES | Ki (NS3) | IC50 (Neutrophil elastase) |
| --- | --- | --- |
| COc1ccc(CC[C@H](NC(=O)[C@@H]2CCCN2C(=O)[C@@H](NC(=O)[C@@H](NC(=O)[C@H](CCC(=O)O)NC(=O)[C@@H](N)CC(=O)O)C(C)C)C(C)C)B2O[C@@H]3C[C@@H]4C[C@@H](C4(C)C)[C@]3(C)O2)cc1 | 3 nM | – |
| CC(C)[C@H](NC(=O)[C@H](CCC(=O)O)NC(=O)[C@@H](N)CC(=O)O)C(=O)N[C@H](C(=O)N1CCC[C@H]1C(=O)N[C@@H](CCc1ccc(F)cc1)B1O[C@@H]2C[C@@H]3C[C@@H](C3(C)C)[C@]2(C)O1)C(C)C | 6 nM | – |
| CC(C)[C@H](NC(=O)[C@H](CCC(=O)O)NC(=O)[C@@H](N)CC(=O)O)C(=O)N[C@H](C(=O)N1CCC[C@@H]1C(=O)N[C@@H](CCc1ccc(F)cc1)B1O[C@@H]2C[C@@H]3C[C@@H](C3(C)C)[C@]2(C)O1)C(C)C | – | 800 nM |
| CC(C)[C@H](NC(=O)[C@H](CCC(=O)O)NC(=O)[C@@H](N)CC(=O)O)C(=O)N[C@H](C(=O)N1CCC[C@H]1C(=O)N[C@@H](CCc1ccc(C(F)(F)F)cc1)B1O[C@@H]2C[C@@H]3C[C@@H](C3(C)C)[C@]2(C)O1)C(C)C | 2 nM | – |
| CC(C)[C@H](NC(=O)[C@H](CCC(=O)O)NC(=O)[C@@H](N)CC(=O)O)C(=O)N[C@H](C(=O)N1CCC[C@H]1C(=O)N[C@@H](CCc1ccc(C2CCCCC2)cc1)B1O[C@@H]2C[C@@H]3C[C@@H](C3(C)C)[C@]2(C)O1)C(C)C | 3 nM | – |
| CC(C)[C@H](NC(=O)[C@H](CCC(=O)O)NC(=O)[C@@H](N)CC(=O)O)C(=O)N[C@H](C(=O)N1CCC[C@H]1C(=O)N[C@@H](CCc1ccc(Br)cc1)B1O[C@@H]2C[C@@H]3C[C@@H](C3(C)C)[C@]2(C)O1)C(C)C | 4 nM | – |
| CC(C)[C@H](NC(=O)[C@H](CCC(=O)O)NC(=O)[C@@H](N)CC(=O)O)C(=O)N[C@H](C(=O)N1CCC[C@H]1C(=O)N[C@@H](CCc1ccccc1)B1O[C@@H]2C[C@@H]3C[C@@H](C3(C)C)[C@]2(C)O1)C(C)C | 8 nM | – |
| Cc1cccc(CC[C@H](NC(=O)[C@@H]2CCCN2C(=O)[C@@H](NC(=O)[C@@H](NC(=O)[C@H](CCC(=O)O)NC(=O)[C@@H](N)CC(=O)O)C(C)C)C(C)C)B2O[C@@H]3C[C@@H]4C[C@@H](C4(C)C)[C@]3(C)O2)c1 | 34 nM | – |
| Cc1cccc(CC[C@H](NC(=O)[C@H]2CCCN2C(=O)[C@@H](NC(=O)[C@@H](NC(=O)[C@H](CCC(=O)O)NC(=O)[C@@H](N)CC(=O)O)C(C)C)C(C)C)B2O[C@@H]3C[C@@H]4C[C@@H](C4(C)C)[C@]3(C)O2)c1 | – | 5700 nM |
| CC(C)[C@H](NC(=O)[C@H](CCC(=O)O)NC(=O)[C@@H](N)CC(=O)O)C(=O)N[C@H](C(=O)N1CCC[C@H]1C(=O)N[C@@H](CCc1ccc(O)cc1)B1O[C@@H]2C[C@@H]3C[C@@H](C3(C)C)[C@]2(C)O1)C(C)C | 8 nM | – |
| CC(C)c1ccc(CC[C@H](NC(=O)[C@@H]2CCCN2C(=O)[C@@H](NC(=O)[C@@H](NC(=O)[C@H](CCC(=O)O)NC(=O)[C@@H](N)CC(=O)O)C(C)C)C(C)C)B2O[C@@H]3C[C@@H]4C[C@@H](C4(C)C)[C@]3(C)O2)cc1 | 5 nM | – |
| CC(C)[C@H](NC(=O)[C@H](CCC(=O)O)NC(=O)[C@@H](N)CC(=O)O)C(=O)N[C@H](C(=O)N1CCC[C@H]1C(=O)N[C@@H](CCc1ccc(Cl)cc1)B1O[C@@H]2C[C@@H]3C[C@@H](C3(C)C)[C@]2(C)O1)C(C)C | 2 nM | – |
| CC(C)CCC[C@H](NC(=O)[C@@H]1CCCN1C(=O)[C@@H](NC(=O)[C@@H](NC(=O)[C@H](CCC(=O)O)NC(=O)[C@@H](N)CC(=O)O)C(C)C)C(C)C)B1O[C@@H]2C[C@@H]3C[C@@H](C3(C)C)[C@]2(C)O1 | 7 nM | – |
| CC(C)CCC[C@H](NC(=O)[C@H]1CCCN1C(=O)[C@@H](NC(=O)[C@@H](NC(=O)[C@H](CCC(=O)O)NC(=O)[C@@H](N)CC(=O)O)C(C)C)C(C)C)B1O[C@@H]2C[C@@H]3C[C@@H](C3(C)C)[C@]2(C)O1 | – | 7300 nM |
| CC(C)[C@H](NC(=O)[C@H](CCC(=O)O)NC(=O)[C@@H](N)CC(=O)O)C(=O)N[C@H](C(=O)N1CCC[C@H]1C(=O)N[C@@H](CCc1ccc(C(C)(C)C)cc1)B1O[C@@H]2C[C@@H]3C[C@@H](C3(C)C)[C@]2(C)O1)C(C)C | 3 nM | – |
| CC(C)[C@H](NC(=O)[C@H](CCC(=O)O)NC(=O)[C@@H](N)CC(=O)O)C(=O)N[C@H](C(=O)N1CCC[C@H]1C(=O)N[C@@H](CCc1ccc(Oc2ccccc2)cc1)B1O[C@@H]2C[C@@H]3C[C@@H](C3(C)C)[C@]2(C)O1)C(C)C | 3 nM | – |

| SMILES | Ki (NS3) | IC50 (Neutrophil elastase) |
| --- | --- | --- |
| CC(C)[C@H](NC(=O)[C@H](CCC(=O)O)NC(=O)[C@@H](N)CC(=O)O)C(=O)N[C@H](C(=O)N1CCC[C@H]1C(=O)N[C@@H](CCCCc1ccccc1)B1O[C@@H]2C[C@@H]3C[C@@H](C3(C)C)[C@]2(C)O1)C(C)C | 10 nM | – |
| CC[C@H](NC(=O)[C@@H]1CCCN1C(=O)[C@@H](NC(=O)[C@@H](NC(=O)[C@H](CCC(=O)O)NC(=O)[C@@H](N)CC(=O)O)C(C)C)C(C)C)B1O[C@@H]2C[C@@H]3C[C@@H](C3(C)C)[C@]2(C)O1 | 8 nM | – |
| Cc1ccc(CC[C@H](NC(=O)[C@@H]2CCCN2C(=O)[C@@H](NC(=O)[C@@H](NC(=O)[C@H](CCC(=O)O)NC(=O)[C@@H](N)CC(=O)O)C(C)C)C(C)C)B2O[C@@H]3C[C@@H]4C[C@@H](C4(C)C)[C@]3(C)O2)cc1 | 17 nM | – |
| CC(C)[C@H](NC(=O)[C@H](CCC(=O)O)NC(=O)[C@@H](N)CC(=O)O)C(=O)N[C@H](C(=O)N1CCC[C@H]1C(=O)N[C@@H](CCc1ccc(-c2ccccc2)cc1)B1O[C@@H]2C[C@@H]3C[C@@H](C3(C)C)[C@]2(C)O1)C(C)C | 7 nM | – |
| CC(C)[C@H](NC(=O)[C@H](CCC(=O)O)NC(=O)[C@@H](N)CC(=O)O)C(=O)N[C@H](C(=O)N1CCC[C@@H]1C(=O)N[C@@H](CCc1ccc(-c2ccccc2)cc1)B1O[C@@H]2C[C@@H]3C[C@@H](C3(C)C)[C@]2(C)O1)C(C)C | – | 900 nM |
| CC(C)C[C@H](NC(=O)[C@@H]1CCCN1C(=O)[C@@H](NC(=O)[C@@H](NC(=O)[C@H](CCC(=O)O)NC(=O)[C@@H](N)CC(=O)O)C(C)C)C(C)C)B1O[C@@H]2C[C@@H]3C[C@@H](C3(C)C)[C@]2(C)O1 | 8 nM | – |
| CC(C)[C@H](NC(=O)[C@H](CCC(=O)O)NC(=O)[C@@H](N)CC(=O)O)C(=O)N[C@H](C(=O)N1CCC[C@H]1C(=O)N[C@@H](CCc1ccccc1F)B1O[C@@H]2C[C@@H]3C[C@@H](C3(C)C)[C@]2(C)O1)C(C)C (H-DEVVP-X1) | 18 nM | – |
| CC(C)[C@H](NC(=O)[C@H](CCC(=O)O)NC(=O)[C@@H](N)CC(=O)O)C(=O)N[C@H](C(=O)N1CCC[C@H]1C(=O)N[C@@H](CCc1cccc(C(F)(F)F)c1)B1O[C@@H]2C[C@@H]3C[C@@H](C3(C)C)[C@]2(C)O1)C(C)C (H-DEVVP-X3) | 25 nM | – |
| CC(C)[C@H](NC(=O)[C@H](CCC(=O)O)NC(=O)[C@@H](N)CC(=O)O)C(=O)N[C@H](C(=O)N1CCC[C@H]1C(=O)N[C@@H](CCc1cccc(F)c1)B1O[C@@H]2C[C@@H]3C[C@@H](C3(C)C)[C@]2(C)O1)C(C)C (H-DEVVP-X4) | 9 nM | – |
| CC(C)[C@H](NC(=O)[C@H](CCC(=O)O)NC(=O)[C@@H](N)CC(=O)O)C(=O)N[C@H](C(=O)N1CCC[C@H]1C(=O)N[C@@H](CCCc1ccccc1)B1O[C@@H]2C[C@@H]3C[C@@H](C3(C)C)[C@]2(C)O1)C(C)C (H-DEVVP-X6) | 200 nM | – |
| CC(C)[C@H](NC(=O)[C@H](CCC(=O)O)NC(=O)[C@@H](N)CC(=O)O)C(=O)N[C@H](C(=O)N1CCC[C@H]1C(=O)N[C@H](B1O[C@@H]2C[C@@H]3C[C@@H](C3(C)C)[C@]2(C)O1)c1ccccc1)C(C)C (H-DEVVP-X9) | 900 nM | – |
| CCCCCC[C@H](NC(=O)[C@@H]1CCCN1C(=O)[C@@H](NC(=O)[C@@H](NC(=O)[C@H](CCC(=O)O)NC(=O)[C@@H](N)CC(=O)O)C(C)C)C(C)C)B1O[C@@H]2C[C@@H]3C[C@@H](C3(C)C)[C@]2(C)O1 (H-DEVVP-X11) | 13 nM | – |
| CC(C)CC[C@H](NC(=O)[C@@H]1CCCN1C(=O)[C@@H](NC(=O)[C@@H](NC(=O)[C@H](CCC(=O)O)NC(=O)[C@@H](N)CC(=O)O)C(C)C)C(C)C)B1O[C@@H]2C[C@@H]3C[C@@H](C3(C)C)[C@]2(C)O1 (H-DEVVP-X12) | 39 nM | – |
| CCCCC[C@H](NC(=O)[C@@H]1CCCN1C(=O)[C@@H](NC(=O)[C@@H](NC(=O)[C@H](CCC(=O)O)NC(=O)[C@@H](N)CC(=O)O)C(C)C)C(C)C)B1O[C@@H]2C[C@@H]3C[C@@H](C3(C)C)[C@]2(C)O1 (H-DEVVP-X13) | 12 nM | – |
| CCCC[C@H](NC(=O)[C@@H]1CCCN1C(=O)[C@@H](NC(=O)[C@@H](NC(=O)[C@H](CCC(=O)O)NC(=O)[C@@H](N)CC(=O)O)C(C)C)C(C)C)B1O[C@@H]2C[C@@H]3C[C@@H](C3(C)C)[C@]2(C)O1 (H-DEVVP-X14) | 11 nM | – |
| CC(C)[C@H](NC(=O)[C@H](CCC(=O)O)NC(=O)[C@@H](N)CC(=O)O)C(=O)N[C@H](C(=O)N1CCC[C@H]1C(=O)N[C@@H](Cc1ccccc1)B1O[C@@H]2C[C@@H]3C[C@@H](C3(C)C)[C@]2(C)O1)C(C)C (H-DEVVP-X15) | 500 nM | – |
